Source: PubChem
HIF act – HIF pathway transcriptional activation | U2OS HRE-luciferase reporter, luminescence; normalized: DMSO 0%, desferrioxamine 100% | actives 0.32% (n = 300,000) | activation, % at 7.5 µM (by protocol);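 active = mean activation of at least 10% of the iron chelator positive control signal, with at least half of replicates also reaching 10%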
TAG inh – triacylglycerol accumulation inhibition; H9c2 cells, Nile Red lipid (TAG) fluorescence; cells loaded with 200 µM oleic acid; inhibition, % at 12.5 µM; actives 0.66% (n = 230,000); AID 651582;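 active = pattern-corrected inhibition of lipid staining of at least 50% with the nuclear-stain viability signal not falling by more than 50%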;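 note: 0% = DMSO wells and 100% = triacsin C control wells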
ABHD5 PLIN5 PPI – ABHD5-PLIN5 protein interaction inhibition | Q00G26+Q8WTS1 | Split G. princeps luciferase complementation, luminescence, 4 h | inhibition, % at 4 µM | actives 0.78% (n = 360,000);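 active = inhibition above the mean inhibition across every tested compound plus 3 SD, cut at about 22% in these data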;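 note: 0% = DMSO only wells and the 100% control is not disclosed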
Hsp70 activator – Hsp70 transcriptional activation, primary screen; HeLa Hsp70 promoter luciferase reporter, luminescence; scaled: vehicle 0, proteasome-inhibitor control 100%; activation, % at 10 µM; actives 0.04% (n = 200,000); AID 1203;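 active = activation above the mean across all tested compounds plus 3 SD, cutoff set per campaign, cut at about 5.5% in these data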;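 note: 100% = MG132 at 30 µM as the positive control and 0% = DMSO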
Rad51 HR inh – Rad51 (human) homologous recombination inhibition | Q06609 | inhibition, % at 10 µM | AID 1385 | actives 0.085% (n = 200,000) | hRad51 DNA strand exchange, fluorescence dequenching;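 active = inhibition above 40% at the single screening dose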;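 note: 0% = DMSO control wells and 100% = blanks with heterologous ssDNA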
Target sequence (Q06609 whole entry, looked up): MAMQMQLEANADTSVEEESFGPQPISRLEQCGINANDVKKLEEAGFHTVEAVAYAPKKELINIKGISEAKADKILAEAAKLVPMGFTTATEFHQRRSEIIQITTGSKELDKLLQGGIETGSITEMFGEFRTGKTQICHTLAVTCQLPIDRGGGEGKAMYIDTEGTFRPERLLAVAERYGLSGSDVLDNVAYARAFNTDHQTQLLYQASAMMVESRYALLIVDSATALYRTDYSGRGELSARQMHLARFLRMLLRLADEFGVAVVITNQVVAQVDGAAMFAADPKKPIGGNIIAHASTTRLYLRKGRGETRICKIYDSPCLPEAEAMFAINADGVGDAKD
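Test system: preformed human Rad51 ssDNA filaments. Compound dosing: single dose, 10 µM final compound. Incubation: filaments 15 min 37 °C, then compound 30 min. Technique: FRET fluorescence dequenching, excitation 485 nm, emission 520 nm. Read-out basis: percent inhibition from fluorescence, normalised to plate control and blank means. Benchmarks: plate controls and plate blanks.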
FXN GAA850 act – activators of GAA850 frataxin (FXN) promoter. HEK293 lucGAA850 FXN promoter luciferase reporter, 24 h; percent of 10 µM SAHA response. activation, % at 6 µM. actives 0.56% (n = 360,000). AID 540364;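 active = activation above the average of all compounds screened plus 3 SD, cutoff fixed separately per campaign, cut at about 7.5% in these data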;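 note: 0% = DMSO wells and 100% = 10 µM SAHA wells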
H9c2 TAG conf – triacylglycerol accumulation inhibition, confirmation; shares compounds with TAG inh; H9c2 lipid accumulation, Nile Red fluorescence; cells loaded with 200 µM oleic acid; inhibition, % at 12.5 µM; actives 71% (n = 990); AID 651629;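 active = mean inhibition across replicates of 40% or more; inactive = mean inhibition below 40%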;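 note: plate controls were DMSO only wells for no effect and Triacsin C treated wells for full effect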
* marks the source's active call; other numbers are inactive results. This is a sample that favours compounds with a hit; in the whole collection about 1.9% have one here.

COc1cc(OC)cc(C(=O)N2CC(=O)Nc3ccccc32)c1 was read as HIF act -1, TAG inh 58*, ABHD5 PLIN5 PPI -3, FXN GAA850 act -2 and H9c2 TAG conf 63*.
`Cc1ccsc1-c1nc(C(N)=O)c2[nH]c(=O)n(-c3ccc(Cl)cc3)c2n1` gave HIF act 0, TAG inh 57*, ABHD5 PLIN5 PPI 1, Hsp70 activator 0, FXN GAA850 act 1 and H9c2 TAG conf 42*.
Screening Cc1ccc(-n2nnnc2CN2CCCCC2)cc1 returned HIF act 0, ABHD5 PLIN5 PPI 2, Hsp70 activator 0 and FXN GAA850 act 1.
`COc1ccc(/C=C/C(=O)OCC(=O)c2ccccc2F)cc1` gave TAG inh 1, ABHD5 PLIN5 PPI 7 and FXN GAA850 act 0.
CCCCCNC(=O)C(c1cccc2ccccc12)n1c(=O)c(-c2ccccc2)nc2ccccc21 (stereo unspecified) was read as ABHD5 PLIN5 PPI -2.
For COc1ccc(CC(N)c2csc(NC(=O)c3cccc(OC(F)(F)F)c3)n2)cc1 (stereo unspecified) the results were TAG inh 52*, ABHD5 PLIN5 PPI 0, FXN GAA850 act 1 and H9c2 TAG conf 34.
CCOc1ccc(S(=O)(=O)N2CCCC(C(=O)NCC3CCCO3)C2)cc1Cl (stereo unspecified) was read as HIF act -1, TAG inh 4, ABHD5 PLIN5 PPI 6 and FXN GAA850 act 2.
Screening COc1ccccc1/C=C/C=N/NC(=O)c1cc(-c2ccc(C)o2)[nH]n1 returned HIF act 4, TAG inh -6, ABHD5 PLIN5 PPI 6, Rad51 HR inh 4 and FXN GAA850 act -1.
c1cc(C2CCCCC2)ccc1Oc1nc(N2CCOCC2)nc(N2CCOCC2)n1 was read as HIF act 0, TAG inh 80*, ABHD5 PLIN5 PPI 5, Hsp70 activator 0, Rad51 HR inh 1, FXN GAA850 act 1 and H9c2 TAG conf 52*.
O=C(NCCSCc1ccco1)c1ccc(=O)[nH]c1 was read as HIF act -1, ABHD5 PLIN5 PPI 8 and FXN GAA850 act 0.
For CC(C)CN(C#N)c1nc(N2CCOCC2)nc(N2CCOCC2)n1 the results were HIF act 0, TAG inh 62*, ABHD5 PLIN5 PPI 2, Hsp70 activator 0, Rad51 HR inh 9, FXN GAA850 act 2 and H9c2 TAG conf 45*.
For O=C(Cc1ccccc1)NC(Nc1cccc2ccccc12)C(Cl)(Cl)Cl (stereo unspecified) the results were HIF act -1, TAG inh 58*, ABHD5 PLIN5 PPI -4, Hsp70 activator 0, FXN GAA850 act 1 and H9c2 TAG conf 1.
For Cc1cccn2c(=O)c3cc(C(=O)NC4CCCC4)c(=N)n(C4CCCC4)c3nc12 the results were HIF act -27, TAG inh 51*, ABHD5 PLIN5 PPI 8, Hsp70 activator 0, Rad51 HR inh -3, FXN GAA850 act 0 and H9c2 TAG conf 44*.
Screening Cc1ccccc1/C=N/Nc1ccnc2cc(Cl)ccc12 returned HIF act -1, ABHD5 PLIN5 PPI -7, Hsp70 activator 0, Rad51 HR inh -1 and FXN GAA850 act -3.
Screening O=c1oc2ccc(Br)cc2cc1-c1nc2ccccc2o1 returned HIF act 0, ABHD5 PLIN5 PPI 1, Hsp70 activator 0, Rad51 HR inh -5 and FXN GAA850 act -2.
For CN(C#N)c1nc(N2CCOCC2)nc(N2CCOCC2)n1 the results were HIF act 1, TAG inh 17, ABHD5 PLIN5 PPI -3, Hsp70 activator 0, Rad51 HR inh 4 and FXN GAA850 act 1.
Screening O=C(O)c1cccc(N2C(=O)C3CC=CCC3C2=O)c1 (stereo unspecified) returned HIF act 0, ABHD5 PLIN5 PPI 1, Hsp70 activator 0, Rad51 HR inh -4 and FXN GAA850 act -2.
Screening NC(=O)c1ccc(NC(=O)CCN2C(=O)c3ccccc3C2=O)cc1 returned HIF act 1, ABHD5 PLIN5 PPI 8 and FXN GAA850 act 2.
O=C(Nc1ccc(F)cc1)c1cc(Cl)sc1Cl was read as TAG inh 52*, ABHD5 PLIN5 PPI 4, Hsp70 activator 0, Rad51 HR inh -7, FXN GAA850 act 1 and H9c2 TAG conf -4.
CCCSc1ccc2nc(NC(=O)OC)[nH]c2c1 was read as HIF act 3, TAG inh 58*, ABHD5 PLIN5 PPI 5, Hsp70 activator 1, Rad51 HR inh 2, FXN GAA850 act 1 and H9c2 TAG conf 60*.
COc1cc(CNC(=O)Nc2nc(C(N)Cc3ccc(Cl)cc3)cs2)cc(OC)c1OC (stereo unspecified) was read as TAG inh 67*, ABHD5 PLIN5 PPI 0, FXN GAA850 act -2 and H9c2 TAG conf 94*.
`COc1ccc(-c2noc(-c3ccccc3C(=O)Nc3cccnc3)n2)cc1` gave HIF act 0, TAG inh 57*, ABHD5 PLIN5 PPI 11, Hsp70 activator 0, Rad51 HR inh -9, FXN GAA850 act 1 and H9c2 TAG conf 33.
`CCOc1ccccc1C1C2=C(COC2=O)Nc2cc3c(cc21)OCO3` (stereo unspecified) gave HIF act 2, TAG inh 53*, ABHD5 PLIN5 PPI -1, Hsp70 activator 1, FXN GAA850 act -2 and H9c2 TAG conf 53*.
`Cc1ccc(-n2cc(-c3ccccc3)c3c(N4CCOCC4)ncnc32)cc1` gave HIF act 0, TAG inh 11, ABHD5 PLIN5 PPI 2, Hsp70 activator 0, Rad51 HR inh 2 and FXN GAA850 act -4.
CCOC(=O)[C@]12CCCC=C1N(Cc1ccccc1)C(=O)[C@H](CC(=O)NCc1ccccc1)C2 was read as ABHD5 PLIN5 PPI 4.
For COc1cc(OC)c(-c2nn3c(-c4ccco4)nnc3s2)cc1OC the results were TAG inh 54*, ABHD5 PLIN5 PPI 4, Hsp70 activator 0, Rad51 HR inh 6, FXN GAA850 act 1 and H9c2 TAG conf 38.
`COc1cccc(NC(=O)CN(C)C(=O)CCN2C(=O)C3CC=CCC3C2=O)c1` (stereo unspecified) gave TAG inh -7, ABHD5 PLIN5 PPI 0 and FXN GAA850 act 2.
